# Data published in ChEMBL document CHEMBL1833937, “Structure-based design of pseudopeptidic inhibitors for SIRT1 and SIRT2” (J Med Chem, 2011).
# The source made the active and inactive calls. No cut-off for these calls is given here. Where a SMILES comes first, the peptide text is derived from it. [ ]: non-standard residue; d: D form. Lys(Thioacetyl) = CC(=S)NCCCC[C@H](N)C(=O)O
# Experiments:
# [1] = biological target: T1, NAD-dependent protein deacetylase sirtuin-2 (Homo sapiens, UniProt Q8IXJ6); test: Inhibition of recombinant GST-tagged SIRT2 after 1 hr by Fluor de Lys-based fluorescence assay
# T1 sequence (Q8IXJ6 whole entry): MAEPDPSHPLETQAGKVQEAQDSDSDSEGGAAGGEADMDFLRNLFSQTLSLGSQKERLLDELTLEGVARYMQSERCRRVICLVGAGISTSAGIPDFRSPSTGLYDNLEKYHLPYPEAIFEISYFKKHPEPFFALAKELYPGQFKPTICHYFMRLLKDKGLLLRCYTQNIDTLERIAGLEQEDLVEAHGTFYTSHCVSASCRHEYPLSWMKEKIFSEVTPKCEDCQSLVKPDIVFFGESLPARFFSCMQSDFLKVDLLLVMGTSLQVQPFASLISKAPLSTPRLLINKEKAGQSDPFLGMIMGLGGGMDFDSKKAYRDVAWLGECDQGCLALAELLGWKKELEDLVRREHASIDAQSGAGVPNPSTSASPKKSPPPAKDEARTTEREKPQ
# In short: (§1)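 Fluor de Lys deacetylation: GST-SIRT1 with KI177 substrate at 40 μM or GST-SIRT2 with KI179 substrate at 138 μM (70% of Km; Km 58 and 198 μM), 500 μM NAD+, assay buffer with 1 mg/mL BSA, DMSO 2.5 μL per 50 μL. Substrate, NAD+ and compound preincubated 5 min rt; enzyme starts reaction, 1 h 37 °C. Developer plus 2 mM nicotinamide, 45 min 37 °C; ex 355/em 460 nm. IC50 from 9-point dose-response (0.0001–2000 μM), at least three repeats.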
# [2] = biological target: Histone deacetylase (Homo sapiens) (UniProt Q13547+O15379+Q9UBN7+Q92769+Q9UQL6+Q8WUI4+Q9BY41+Q96DB2+P56524+Q9UKV0+Q969S8); test: Inhibition of HDAC in human HeLa nuclear extract at 200 uM after 1 hr by Fluor de Lys-based fluorescence assay; type: protein assay
# In short: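 HeLa nuclear extract as HDAC source, 50 μM acetylated Fluor de Lys HDAC substrate, compounds 200 μM in HDAC assay buffer; substrate addition starts reaction, 1 h at 37 °C. Developer plus […], 15 min at 25 °C; fluorescence ex 355/em 460 nm. Run twice; means and standard deviations.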
# [3] = biological target: T2, NAD-dependent protein deacetylase sirtuin-1 (Homo sapiens, UniProt Q96EB6); test: Inhibition of recombinant GST-tagged SIRT1 after 1 hr by Fluor de Lys-based fluorescence assay; in short: as §1
# T2 sequence (Q96EB6 whole entry): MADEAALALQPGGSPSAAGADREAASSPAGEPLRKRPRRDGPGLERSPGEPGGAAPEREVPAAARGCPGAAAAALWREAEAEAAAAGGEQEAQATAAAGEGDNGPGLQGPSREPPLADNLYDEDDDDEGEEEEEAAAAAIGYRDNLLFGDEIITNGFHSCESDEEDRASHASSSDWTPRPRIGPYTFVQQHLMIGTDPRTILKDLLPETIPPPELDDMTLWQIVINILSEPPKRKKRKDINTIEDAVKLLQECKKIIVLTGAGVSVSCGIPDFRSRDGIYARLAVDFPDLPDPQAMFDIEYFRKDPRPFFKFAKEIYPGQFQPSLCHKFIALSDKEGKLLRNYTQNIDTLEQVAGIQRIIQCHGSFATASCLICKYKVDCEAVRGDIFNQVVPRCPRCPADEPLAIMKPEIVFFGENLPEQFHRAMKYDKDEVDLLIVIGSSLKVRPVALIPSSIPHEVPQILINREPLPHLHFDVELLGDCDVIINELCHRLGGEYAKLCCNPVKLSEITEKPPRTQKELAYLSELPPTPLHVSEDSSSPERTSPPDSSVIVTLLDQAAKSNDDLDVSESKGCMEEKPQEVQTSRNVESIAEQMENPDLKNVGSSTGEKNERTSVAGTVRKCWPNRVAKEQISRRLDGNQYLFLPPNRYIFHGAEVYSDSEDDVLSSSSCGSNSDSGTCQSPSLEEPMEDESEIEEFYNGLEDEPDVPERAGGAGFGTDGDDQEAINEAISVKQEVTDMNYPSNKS
# [4] = biological target: T3, NAD-dependent protein deacetylase sirtuin-1 (Homo sapiens) (UniProt Q96EB6); test: Inhibition of human SIRT1 in SH-SY5Y cells assessed as increase in p53 acetylation level at 10 uM after 5 hrs by Western blot analysis in presence of etoposide-induced DNA damage; type: cell-based
# T3 sequence (whole entry): T2 sequence (Q96EB6 whole entry)
# In short: (§2)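 Cells seeded at 10^5 per well and treated 24 h later with compound plus etoposide together for 5 h. Lysates (M-PER) cleared 16000g 20 min, equal protein on 4–12% SDS-PAGE, blotted to nitrocellulose, probed with rabbit monoclonal anti-acetyl-p53 (K382), actin as loading control, HRP secondary and chemiluminescence.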
# [5] = Cytotoxicity against human ARPE19 cells at 10 uM by LDH assay; type: cell-based; conditions: arpe-19, 10 µM
# In short: (§3)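 After plating at 10^5 cells/well and 24 h attachment, cells exposed 5 h to compound together with etoposide; cytotoxicity read as lactate dehydrogenase released into culture medium by a commercial LDH kit.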
# SH-SY5Y [6] = test: Cytotoxicity against human SH-SY5Y cells at 10 uM by LDH assay; type: functional, cell-based; in short: as §3
# [7] = Cytotoxicity against human astrocytes at 10 uM by LDH assay; type: cell-based; conditions: astrocyte; in short: as §3
# [8] = biological target: T3, NAD-dependent protein deacetylase sirtuin-1 (Homo sapiens); test: Inhibition of human SIRT1 in ARPE19 cells assessed as increase in p53 acetylation level at 10 uM after 5 hrs by Western blot analysis in presence of etoposide-induced DNA damage; type: cell-based; in short: as §2
# [9] = biological target: T3, NAD-dependent protein deacetylase sirtuin-1 (Homo sapiens); test: Inhibition of human SIRT1 in human astrocytes assessed as increase in p53 acetylation level at 10 uM after 5 hrs by Western blot analysis in presence of etoposide-induced DNA damage; type: cell-based; in short: as §2
# SH-SY5Y [10] = test: Cytotoxicity against human SH-SY5Y cells at 100 uM by LDH assay; type: functional, cell-based; in short: as §3
# [11] = biological target: T3, NAD-dependent protein deacetylase sirtuin-1 (Homo sapiens); test: Inhibition of human SIRT1 in SH-SY5Y cells assessed as increase in p53 acetylation level at 100 uM after 5 hrs by Western blot analysis in presence of etoposide-induced DNA damage; type: cell-based; in short: as §2
# [12] = biological target: T3, NAD-dependent protein deacetylase sirtuin-1 (Homo sapiens); test: Inhibition of recombinant GST-tagged SIRT1 at 200 uM after 1 hr by Fluor de Lys-based fluorescence assay
# In short: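 Single-point Fluor de Lys test at 200 μM: GST-SIRT1 (40 μM KI177 substrate) or GST-SIRT2 (138 μM KI179 substrate), 500 μM NAD+, BSA-supplemented buffer, 5 min rt preincubation, enzyme-started 1 h at 37 °C. Developer with 2 mM nicotinamide 45 min 37 °C; fluorescence ex 355/em 460 nm. Percent inhibition ± standard deviation.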
IC50 [1] [µM],inhibition [2] [%],IC50 [3] [µM],SMILES,also measured
6.5,10.1,0.77,CC(=S)NCCCC[C@H](NC(=O)[C@H](C)NC(=O)OC(C)(C)C)C(=O)N[C@@H](C)C(=O)O,–
36,–,0.66,CC(=S)NCCCC[C@H](NC(=O)[C@H](C)N)C(=O)N[C@@H](C)C(=O)O,–
–,7.6,18,CC(=S)NCCCC[C@H](NC(=O)[C@H](N)Cc1ccccc1)C(=O)N[C@@H](C)C(=O)O,–
13,23.7,0.97,CC(=S)NCCCC[C@H](NC(=O)[C@@H]1CCCN(C(=O)OC(C)(C)C)C1)C(=O)N[C@@H](C)C(=O)O,Activity [4]: Active; Activity (SH-SY5Y [10]): inactive; Activity (SH-SY5Y [6]): inactive; Activity [11]: Active
13,–,1,COC(=O)[C@H](C)NC(=O)[C@H](CCCCNC(C)=S)NC(=O)[C@H](C)NC(C)=O,–
862,–,51,COC(=O)[C@H](C)NC(=O)[C@H](CCCCNC(C)=S)NC(C)=O,–
31,–,0.37,CC(=O)N1CCC[C@H]1C(=O)N[C@@H](CCCCNC(C)=S)C(=O)N[C@@H](C)C(=O)O,–
2.9,–,0.4,CNC(=O)[C@H](C)NC(=O)[C@H](CCCCNC(C)=S)NC(=O)[C@H](C)NC(C)=O,–
53,5.6,1,CC(=S)NCCCC[C@H](NC(=O)CCc1ccccc1O)C(=O)N[C@@H](C)C(=O)O,–

# Further lines, the molecule ahead of its results:
SMILES,IC50 [1] [µM],inhibition [2] [%],IC50 [3] [µM],also measured
CC(=S)NCCCC[C@H](NC(=O)OCc1ccccc1)C(=O)NC1CCCCC1,–,75.4,23,–
CC(=S)NCCCC[C@H](NC(=O)OCc1ccccc1)C(=O)Nc1ccccc1,15,2.5,9.9,–
CC(=S)NCCCC[C@H](NC(=O)OCc1ccccc1)C(=O)NCC(=O)c1ccccc1,4.3,5.1,1.6,Activity [4]: Active; Activity [5]: Non-toxic; Activity (SH-SY5Y [6]): inactive; Activity [7]: Non-toxic; Activity [8]: Active; Activity [9]: Active
CC(=S)NCCCC[C@H](NC(=O)OCc1ccccc1)C(=O)N[C@@H](C)C(=O)O,17,3.9,1.3,Activity [4]: Active; Activity (SH-SY5Y [6]): inactive
CC(=S)NCCCC[C@H](NC(=O)CCc1ccccc1)C(=O)N[C@@H](C)C(=O)O,56,8.5,0.99,–
CC(=S)NCCCC[C@H](NC(=O)OCc1ccccc1)C(=O)Nc1ccccc1F,16,1.4,7.4,–
CC(=S)NCCCC[C@H](NC(=O)CCc1ccccc1F)C(=O)N[C@@H](C)C(=O)O,27,16.3,1.3,–
CC(=S)NCCCC[C@H](N)C(=O)N[C@@H](C)C(=O)O,–,–,–,inhibition [12]: 46.9%
CSCC[C@H](NC(=O)[C@H](CC(C)C)NC(=O)[C@H](CCCCNC(C)=S)NC(=O)[C@H](CCCCN)NC(=O)[C@@H](N)Cc1cnc[nH]1)C(=O)O (H-HK[Lys(Thioacetyl)]LM-OH),6.3,–,0.31,–
CC(=S)NCCCC[C@H](NC(=O)OCc1ccccc1)C(=O)Nc1ccccc1O,7.4,1.9,5.1,–
